Reference: ChEMBL document CHEMBL1649165, “Activity profile in vitro of micafungin against Spanish clinical isolates of common and emerging species of yeasts and molds” (2009)
Converted amounts (≈) assume the structure as drawn.

Tests used:
Assay type in all cases: functional
[1] = tested on: Cryptococcus deneoformans; test: Antimicrobial activity against Cryptococcus neoformans var. neoformans by broth microdilution method
How it was run: (§1)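 Clinical isolates of nonfermentative yeasts, tested by broth microdilution following EUCAST recommendations. The only change from that method was a minor modification to improve growth.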

Trichosporon domesticum = test: Antimicrobial activity against Trichosporon mycotoxinivorans by broth microdilution method; settings: Apiotrichum domesticum
How it was run: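 Spanish human clinical isolates were tested as nonfermentative yeasts by broth microdilution. The method strictly followed the EUCAST recommendations, with a minor modification to improve growth, and the read-out was the MIC.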

Wickerhamomyces anomalus = test: Antimicrobial activity against Candida pelliculosa by broth microdilution method; settings: Hansenula anomala
How it was run: (§2)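 Clinical isolates from human patients, tested by broth microdilution using the AFST-EUCAST reference procedure for fermentative yeasts. The MIC was read per that reference method.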

Trichosporon asahii = test: Antimicrobial activity against Trichosporon asahii by broth microdilution method
How it was run: (§3)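 Nonfermentative yeast clinical isolates (Rhodotorula, Trichosporon) tested by broth microdilution. The EUCAST yeast recommendations were followed strictly, with one minor modification to improve growth. MIC was read as the endpoint.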

Candida albicans = test: Antimicrobial activity against Candida albicans by broth microdilution method; how it was run: as §2
Candida metapsilosis = test: Antimicrobial activity against Candida metapsilosis by broth microdilution method; settings: Lodderomyces metapsilosis; how it was run: as §2
Clavispora lusitaniae = test: Antimicrobial activity against Candida lusitaniae by broth microdilution method; how it was run: as §2
Candida tropicalis = test: Antimicrobial activity against Candida tropicalis by broth microdilution method; how it was run: as §2
Trichosporon dermatis = test: Antimicrobial activity against Trichosporon dermatis by broth microdilution method; settings: Cutaneotrichosporon dermatis; how it was run: as §3
[2] = tested on: Meyerozyma guilliermondii; test: Antimicrobial activity against Candida guilliermondii by broth microdilution method; how it was run: as §2
Trichosporon = test: Antimicrobial activity against Trichosporon spp. by broth microdilution method; how it was run: as §3
Kluyveromyces marxianus = test: Antimicrobial activity against Candida kefyr by broth microdilution method; how it was run: as §2
Trichosporon inkin = test: Antimicrobial activity against Trichosporon inkin by broth microdilution method; how it was run: as §3
Naganishia albida = test: Antimicrobial activity against Cryptococcus albidus by broth microdilution method; how it was run: as §1
[Candida] inconspicua = Antimicrobial activity against Candida inconspicua by broth microdilution method; settings: Pichia inconspicua; how it was run: as §2
Ustilago = test: Antimicrobial activity against Ustilago spp by broth microdilution method
[Candida] zeylanoides = Antimicrobial activity against Candida zeylanoides by broth microdilution method; settings: Dujonia zeylanoides; how it was run: as §2
Diutina rugosa = test: Antimicrobial activity against Candida rugosa by broth microdilution method; how it was run: as §2
Yarrowia lipolytica = test: Antimicrobial activity against Yarrowia lipolytica by broth microdilution method
Geotrichum candidum = test: Antimicrobial activity against Galactomyces geotrichum by broth microdilution method
Magnusiomyces capitatus = test: Antimicrobial activity against Dipodascus capitatus by broth microdilution method
Torulaspora delbrueckii = test: Antimicrobial activity against Candida coliculosa by broth microdilution method; how it was run: as §2
Trichosporon jirovecii = test: Antimicrobial activity against Trichosporon jirovecii by broth microdilution method; settings: Cutaneotrichosporon jirovecii; how it was run: as §3
Nakaseomyces glabratus = test: Antimicrobial activity against Candida glabrata by broth microdilution method; how it was run: as §2
[Candida] intermedia = Antimicrobial activity against Candida intermedia by broth microdilution method; settings: Sungouiella intermedia; how it was run: as §2
[3] = tested on: Kazachstania pintolopesii; test: Antimicrobial activity against Candida pintolopesii by broth microdilution method; settings: Arxiozyma pintolopesii; how it was run: as §2
Rhodotorula mucilaginosa = test: Antimicrobial activity against Rhodotorula mucilaginosa by broth microdilution method; how it was run: as §3
Pichia kudriavzevii = test: Antimicrobial activity against Candida krusei by broth microdilution method; how it was run: as §2
Pichia norvegensis = test: Antimicrobial activity against Candida norvegensis by broth microdilution method; how it was run: as §2
Candida parapsilosis = test: Antimicrobial activity against Candida parapsilosis by broth microdilution method; settings: Lodderomyces parapsilosis; how it was run: as §2
Debaryomyces hansenii = test: Antimicrobial activity against Candida famata by broth microdilution method; how it was run: as §2
Papiliotrema laurentii = test: Antimicrobial activity against Cryptococcus laurentii by broth microdilution method; how it was run: as §1
Rhodotorula glutinis = test: Antimicrobial activity against Rhodotorula glutinis by broth microdilution method; how it was run: as §3
Candida orthopsilosis = test: Antimicrobial activity against Candida orthopsilosis by broth microdilution method; settings: Lodderomyces orthopsilosis; how it was run: as §2
Saccharomyces cerevisiae = test: Antimicrobial activity against Saccharomyces cerevisiae by broth microdilution method
Trichosporon ovoides = test: Antimicrobial activity against Trichosporon ovoides by broth microdilution method; how it was run: as §3

Compound: Nc1nc(=O)[nH]cc1F [FLUCYTOSINE]
- MIC50 [1]: 16 µg/mL (≈ 124 µM)
- MIC90 [1]: 32 µg/mL (≈ 248 µM)
- MIC50 (Trichosporon domesticum): 16 µg/mL (≈ 124 µM)
- MIC90 (Trichosporon domesticum): > 64 µg/mL
- MIC50 (Wickerhamomyces anomalus): 0.25 µg/mL (≈ 1.94 µM)
- MIC90 (Wickerhamomyces anomalus): 16 µg/mL (≈ 124 µM)
- MIC50 (Trichosporon asahii): 32 µg/mL (≈ 248 µM)
- MIC90 (Trichosporon asahii): > 64 µg/mL
- MIC50 (Candida albicans): 0.12 µg/mL (≈ 0.93 µM)
- MIC90 (Candida albicans): 0.5 µg/mL (≈ 3.87 µM)
- MIC50 (Candida metapsilosis): 0.25 µg/mL (≈ 1.94 µM)
- MIC90 (Candida metapsilosis): 16 µg/mL (≈ 124 µM)
- MIC50 (Clavispora lusitaniae): 0.12 µg/mL (≈ 0.93 µM)
- MIC90 (Clavispora lusitaniae): 16 µg/mL (≈ 124 µM)
- MIC50 (Candida tropicalis): 0.12 µg/mL (≈ 0.93 µM)
- MIC90 (Candida tropicalis): 0.25 µg/mL (≈ 1.94 µM)
- MIC50 (Trichosporon dermatis): 16 µg/mL (≈ 124 µM)
- MIC90 (Trichosporon dermatis): > 64 µg/mL
- MIC50 [2]: 0.12 µg/mL (≈ 0.93 µM)
- MIC90 [2]: 0.25 µg/mL (≈ 1.94 µM)
- MIC50 (Trichosporon): 16 µg/mL (≈ 124 µM)
- MIC90 (Trichosporon): > 64 µg/mL
- MIC50 (Kluyveromyces marxianus): 0.5 µg/mL (≈ 3.87 µM)
- MIC90 (Kluyveromyces marxianus): 4 µg/mL (≈ 31 µM)
- MIC50 (Trichosporon inkin): 64 µg/mL (≈ 496 µM)
- MIC90 (Trichosporon inkin): > 64 µg/mL
- MIC50 (Naganishia albida): 16 µg/mL (≈ 124 µM)
- MIC90 (Naganishia albida): > 64 µg/mL
- MIC50 ([Candida] inconspicua): 0.25 µg/mL (≈ 1.94 µM)
- MIC90 ([Candida] inconspicua): 16 µg/mL (≈ 124 µM)
- MIC50 (Ustilago): 16 µg/mL (≈ 124 µM)
- MIC90 (Ustilago): > 64 µg/mL
- MIC50 ([Candida] zeylanoides): 0.25 µg/mL (≈ 1.94 µM)
- MIC90 ([Candida] zeylanoides): 16 µg/mL (≈ 124 µM)
- MIC50 (Diutina rugosa): 0.25 µg/mL (≈ 1.94 µM)
- MIC90 (Diutina rugosa): 16 µg/mL (≈ 124 µM)
- MIC50 (Yarrowia lipolytica): > 64 µg/mL
- MIC90 (Yarrowia lipolytica): > 64 µg/mL
- MIC50 (Geotrichum candidum): 0.12 µg/mL (≈ 0.93 µM)
- MIC90 (Geotrichum candidum): 0.25 µg/mL (≈ 1.94 µM)
- MIC50 (Magnusiomyces capitatus): 0.12 µg/mL (≈ 0.93 µM)
- MIC90 (Magnusiomyces capitatus): 1 µg/mL (≈ 7.75 µM)
- MIC50 (Torulaspora delbrueckii): 0.25 µg/mL (≈ 1.94 µM)
- MIC90 (Torulaspora delbrueckii): 16 µg/mL (≈ 124 µM)
- MIC50 (Trichosporon jirovecii): 16 µg/mL (≈ 124 µM)
- MIC90 (Trichosporon jirovecii): > 64 µg/mL
- MIC50 (Nakaseomyces glabratus): 0.12 µg/mL (≈ 0.93 µM)
- MIC90 (Nakaseomyces glabratus): 0.25 µg/mL (≈ 1.94 µM)
- MIC50 ([Candida] intermedia): 0.25 µg/mL (≈ 1.94 µM)
- MIC90 ([Candida] intermedia): 16 µg/mL (≈ 124 µM)
- MIC50 [3]: 0.25 µg/mL (≈ 1.94 µM)
- MIC90 [3]: 16 µg/mL (≈ 124 µM)
- MIC50 (Rhodotorula mucilaginosa): 0.25 µg/mL (≈ 1.94 µM)
- MIC90 (Rhodotorula mucilaginosa): 1 µg/mL (≈ 7.75 µM)
- MIC50 (Pichia kudriavzevii): 4 µg/mL (≈ 31 µM)
- MIC90 (Pichia kudriavzevii): 8 µg/mL (≈ 62 µM)
- MIC50 (Pichia norvegensis): 0.25 µg/mL (≈ 1.94 µM)
- MIC90 (Pichia norvegensis): 16 µg/mL (≈ 124 µM)
- MIC50 (Candida parapsilosis): 0.12 µg/mL (≈ 0.93 µM)
- MIC90 (Candida parapsilosis): 0.25 µg/mL (≈ 1.94 µM)
- MIC50 (Debaryomyces hansenii): 0.25 µg/mL (≈ 1.94 µM)
- MIC90 (Debaryomyces hansenii): 16 µg/mL (≈ 124 µM)
- MIC50 (Papiliotrema laurentii): 16 µg/mL (≈ 124 µM)
- MIC90 (Papiliotrema laurentii): > 64 µg/mL
- MIC50 (Rhodotorula glutinis): 16 µg/mL (≈ 124 µM)
- MIC90 (Rhodotorula glutinis): > 64 µg/mL
- MIC50 (Candida orthopsilosis): 0.25 µg/mL (≈ 1.94 µM)
- MIC90 (Candida orthopsilosis): 16 µg/mL (≈ 124 µM)
- MIC50 (Saccharomyces cerevisiae): 0.12 µg/mL (≈ 0.93 µM)
- MIC90 (Saccharomyces cerevisiae): 0.5 µg/mL (≈ 3.87 µM)
- MIC50 (Trichosporon ovoides): 16 µg/mL (≈ 124 µM)
- MIC90 (Trichosporon ovoides): > 64 µg/mL
